13 compounds from PubChem BioAssay AID651708 (Sanford-Burnham Center for Chemical Genomics, 2012) can be followed below.

Common to all, as to test: GPCR panel antagonist activity incl. apelin receptor – cell-based, CHO-K1 PathHunter beta-arrestin, luminescence, set 3, selectivity assay for CXCR6 antagonist project, profiling panel (AID 651708)
The target in test [1] is C-C chemokine receptor type 6 (Homo sapiens) (UniProt P51684). Conditions: antagonist mode. The procedure, abridged: (§1)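 test system = CHO-K1 PathHunter β-arrestin cell lines for APJ, CCR6 or CXCR6 | reagent = APJ 10 nM Apelin-13, CCR6 14 nM CCL20, CXCR6 CXCL16 | measured by = β-arrestin recruitment luminescence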
Test [2] addresses Apelin receptor (Homo sapiens) (UniProt P35414). To be noted: antagonist mode, APJ. The procedure, abridged: as §1
Test [3] concerns the target C-X-C chemokine receptor type 6 (Homo sapiens) (UniProt O00574). To be noted: antagonist mode. The procedure, abridged:
as §1

Each structure is given as a SMILES string. The source made the active and inactive calls.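 How the source made its calls: active means compound with IC50 above 30 µM at both the APJ and CCR6 off-target receptors, and at most 10 µM at CXCR6; inactive means the rest.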

Sequence of C-X-C chemokine receptor type 6 (Homo sapiens) (O00574 whole entry, looked up): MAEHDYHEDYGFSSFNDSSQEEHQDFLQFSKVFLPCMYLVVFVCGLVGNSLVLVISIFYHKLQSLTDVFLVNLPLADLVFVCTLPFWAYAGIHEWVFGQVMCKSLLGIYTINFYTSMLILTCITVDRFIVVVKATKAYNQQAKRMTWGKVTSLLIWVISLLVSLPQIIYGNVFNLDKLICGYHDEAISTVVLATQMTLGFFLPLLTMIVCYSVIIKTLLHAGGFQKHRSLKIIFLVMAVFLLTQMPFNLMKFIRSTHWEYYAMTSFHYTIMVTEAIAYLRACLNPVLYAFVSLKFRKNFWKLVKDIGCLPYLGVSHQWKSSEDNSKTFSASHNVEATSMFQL
Sequence of C-C chemokine receptor type 6 (Homo sapiens) (P51684 whole entry, looked up): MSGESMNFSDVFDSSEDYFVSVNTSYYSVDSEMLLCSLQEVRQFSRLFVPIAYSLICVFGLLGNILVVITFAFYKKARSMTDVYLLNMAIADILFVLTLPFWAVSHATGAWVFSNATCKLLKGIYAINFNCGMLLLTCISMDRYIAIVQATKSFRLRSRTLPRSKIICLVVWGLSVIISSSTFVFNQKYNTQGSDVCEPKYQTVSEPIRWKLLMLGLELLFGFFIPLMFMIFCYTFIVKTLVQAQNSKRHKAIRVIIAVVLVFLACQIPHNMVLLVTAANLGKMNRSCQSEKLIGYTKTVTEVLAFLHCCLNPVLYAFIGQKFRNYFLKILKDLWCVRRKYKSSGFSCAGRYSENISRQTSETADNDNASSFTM
Sequence of Apelin receptor (Homo sapiens) (P35414 whole entry, looked up): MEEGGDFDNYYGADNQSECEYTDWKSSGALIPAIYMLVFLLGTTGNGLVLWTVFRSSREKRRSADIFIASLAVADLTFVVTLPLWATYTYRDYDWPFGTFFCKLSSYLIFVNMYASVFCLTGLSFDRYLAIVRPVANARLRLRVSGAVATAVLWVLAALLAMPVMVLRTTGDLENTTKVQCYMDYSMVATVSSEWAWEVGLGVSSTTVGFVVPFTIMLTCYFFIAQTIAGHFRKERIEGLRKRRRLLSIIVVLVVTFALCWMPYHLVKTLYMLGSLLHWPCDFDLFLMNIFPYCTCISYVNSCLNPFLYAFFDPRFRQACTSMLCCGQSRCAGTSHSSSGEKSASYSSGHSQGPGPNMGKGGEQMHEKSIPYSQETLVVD

By IC50 is commonly meant the concentration needed to halve the response being measured. As to `COc1ccc(NC(=O)CN2C3CCCC2CC(NC(=O)c2ccc(OC)c(OC)c2)C3)cc1` (stereo not drawn), the IC50 in test [1] (CCR6, mean of runs) is > 79 µM (inactive); in test [1] (CCR6, run 1), more than 79 µM; in test [1] (CCR6, run 2), more than 79 µM; in test [2] (run 1), more than 79 µM; in test [2] (run 2), 0.307 µM; in test [3] (CXCR6, mean of runs) it was > 79 µM (inactive). In addition, the IC50 in test [3] (CXCR6, run 1) is more than 79 µM; in test [3] (CXCR6, run 2), more than 79 µM.

Regarding `COc1cccc(C(=O)NC2CC3CCCC(C2)N3CC(=O)Nc2ccc(Cl)cc2)c1` (stereo not drawn), the IC50 was > 79 µM (inactive) in test [1] (CCR6, mean of runs); more than 79 µM in test [1] (CCR6, run 1); more than 79 µM in test [1] (CCR6, run 2); > 79 µM (inactive) in test [2] (mean of runs); more than 79 µM in test [2] (run 1); more than 79 µM in test [2] (run 2). In addition, the IC50 in test [3] (CXCR6, mean of runs) was > 79 µM (inactive); in test [3] (CXCR6, run 1), more than 79 µM; in test [3] (CXCR6, run 2), more than 79 µM.

Take `COc1cc(OC)cc(C(=O)NC2CC3CCCC(C2)N3CC(=O)Nc2ccc(C)cc2)c1` (stereo not drawn): the IC50 in test [1] (CCR6, mean of runs) is > 79 µM (inactive); in test [1] (CCR6, run 1) it was more than 79 µM; in test [1] (CCR6, run 2) it was more than 79 µM; in test [2] (mean of runs) it was > 79 µM (inactive); in test [2] (run 1), more than 79 µM; in test [2] (run 2) it was more than 79 µM. The IC50 in test [3] (CXCR6, mean of runs) is > 79 µM (inactive); in test [3] (CXCR6, run 1), more than 79 µM; in test [3] (CXCR6, run 2), more than 79 µM.

Take `COc1ccc(NC(=O)CN2C3CCCC2CC(NC(=O)c2cc(OC)c(OC)c(OC)c2)C3)cc1` (stereo not drawn): the IC50 in test [1] (CCR6, mean of runs) was > 79 µM (inactive); in test [1] (CCR6, run 1), more than 79 µM; in test [1] (CCR6, run 2), more than 79 µM; in test [2] (mean of runs), > 79 µM (inactive); in test [2] (run 1), more than 79 µM; in test [2] (run 2), more than 79 µM. Moreover, the IC50 was 12.4 µM in test [3] (CXCR6, run 1) and 26.4 µM in test [3] (CXCR6, run 2). The IC50 entry in test [3] (CXCR6, mean of runs) was “inactive”.

In the case of `COc1ccc(CN2C3CCCC2CC(NC(=O)c2cc(OC)c(OC)c(OC)c2)C3)cc1` (stereo not drawn), the IC50 was > 79 µM (inactive) in test [1] (CCR6, mean of runs); more than 79 µM in test [1] (CCR6, run 1); more than 79 µM in test [1] (CCR6, run 2); 17.1 µM in test [2] (mean of runs); 10.1 µM in test [2] (run 1); 24.2 µM in test [2] (run 2). Further, the IC50 in test [3] (CXCR6, mean of runs) is > 79 µM (inactive); in test [3] (CXCR6, run 1) it was more than 79 µM; in test [3] (CXCR6, run 2), more than 79 µM.

With `COc1cc(C(=O)NC2CC3CCCC(C2)N3CC(=O)Nc2ccc(C)cc2)cc(OC)c1OC` (stereo not drawn), the IC50 in test [1] (CCR6, mean of runs) was > 79 µM (inactive); in test [1] (CCR6, run 1), more than 79 µM; in test [1] (CCR6, run 2) it was more than 79 µM; in test [2] (mean of runs), > 79 µM (inactive); in test [2] (run 1), more than 79 µM; in test [2] (run 2) it was more than 79 µM. The IC50 is 5.69 µM in test [3] (CXCR6, mean of runs); 5.37 µM in test [3] (CXCR6, run 1); 6 µM in test [3] (CXCR6, run 2).

Turning to `COc1ccc(C(=O)NC2CC3CCCC(C2)N3CC(=O)Nc2ccc(Cl)cc2)cc1` (stereo not drawn), the IC50 in test [1] (CCR6, mean of runs) was > 79 µM (inactive); in test [1] (CCR6, run 1), more than 79 µM; in test [1] (CCR6, run 2), more than 79 µM; in test [2] (mean of runs), > 79 µM (inactive); in test [2] (run 1) it was more than 79 µM; in test [2] (run 2), more than 79 µM. The IC50 in test [3] (CXCR6, mean of runs) was > 79 µM (inactive); in test [3] (CXCR6, run 1), more than 79 µM; in test [3] (CXCR6, run 2), more than 79 µM.

Take `COc1cc(C(=O)NC2CC3CCCC(C2)N3CC(=O)Nc2ccc(Cl)cc2)cc(OC)c1OC` (stereo not drawn): the IC50 is > 79 µM (inactive) in test [1] (CCR6, mean of runs); more than 79 µM in test [1] (CCR6, run 1); more than 79 µM in test [1] (CCR6, run 2); more than 79 µM in test [2] (run 1); 52.7 µM in test [2] (run 2); 1.46 µM in test [3] (CXCR6, mean of runs). Besides, the IC50 came out at 1.27 µM in test [3] (CXCR6, run 1) and 1.65 µM in test [3] (CXCR6, run 2).

Take `COc1cc(C(=O)NC2CC3CCCC(C2)N3CC(=O)Nc2ccccc2Cl)cc(OC)c1OC` (stereo not drawn): the IC50 in test [1] (CCR6, mean of runs) is > 79 µM (inactive); in test [1] (CCR6, run 1), more than 79 µM; in test [1] (CCR6, run 2) it was more than 79 µM; in test [2] (run 1) it was more than 79 µM; in test [2] (run 2), 0.818 µM; in test [3] (CXCR6, mean of runs), 0.338 µM. Moreover, the IC50 was 0.191 µM in test [3] (CXCR6, run 1) and 0.484 µM in test [3] (CXCR6, run 2).

Consider `O=C(CN1C2CCCC1CC(NC(=O)c1ccccc1)C2)Nc1ccccc1` (stereo not drawn), for which the IC50 in test [1] (CCR6, mean of runs) is > 79 µM (inactive); in test [1] (CCR6, run 1) it was more than 79 µM; in test [1] (CCR6, run 2) it was more than 79 µM; in test [2] (mean of runs) it was > 79 µM (inactive); in test [2] (run 1), more than 79 µM; in test [2] (run 2) it was more than 79 µM. Further, the IC50 in test [3] (CXCR6, mean of runs) is > 79 µM (inactive); in test [3] (CXCR6, run 1), more than 79 µM; in test [3] (CXCR6, run 2), more than 79 µM.

Regarding `COc1ccc(C(=O)NC2CC3CCCC(C2)N3CC(=O)Nc2ccc(Cl)cc2)cc1OC` (stereo not drawn), the IC50 in test [1] (CCR6, mean of runs) is > 79 µM (inactive); in test [1] (CCR6, run 1), more than 79 µM; in test [1] (CCR6, run 2), more than 79 µM; in test [2] (mean of runs) it was > 79 µM (inactive); in test [2] (run 1) it was more than 79 µM; in test [2] (run 2), more than 79 µM. The IC50 is > 79 µM (inactive) in test [3] (CXCR6, mean of runs); more than 79 µM in test [3] (CXCR6, run 1); more than 79 µM in test [3] (CXCR6, run 2).

Take `COc1ccc(NC(=O)CN2C3CCCC2CC(NC(=O)c2ccc(OC)cc2)C3)cc1` (stereo not drawn): the IC50 is > 79 µM (inactive) in test [1] (CCR6, mean of runs); more than 79 µM in test [1] (CCR6, run 1); more than 79 µM in test [1] (CCR6, run 2); more than 79 µM in test [2] (run 1); 4.23 µM in test [2] (run 2); > 79 µM (inactive) in test [3] (CXCR6, mean of runs). The IC50 in test [3] (CXCR6, run 1) was more than 79 µM; in test [3] (CXCR6, run 2) it was more than 79 µM.

As to `COc1ccc(NC(=O)CN2C3CCCC2CC(NC(=O)c2cc(OC)cc(OC)c2)C3)cc1` (stereo not drawn), the IC50 in test [1] (CCR6, mean of runs) is > 79 µM (inactive); in test [1] (CCR6, run 1) it was more than 79 µM; in test [1] (CCR6, run 2), more than 79 µM; in test [2] (mean of runs), > 79 µM (inactive); in test [2] (run 1), more than 79 µM; in test [2] (run 2), more than 79 µM. Also, the IC50 in test [3] (CXCR6, mean of runs) is > 79 µM (inactive); in test [3] (CXCR6, run 1), more than 79 µM; in test [3] (CXCR6, run 2) it was more than 79 µM.
